Experimental data published in ChEMBL document CHEMBL4513216, “Probing the Open Global Health Chemical Diversity Library for Multistage-Active Starting Points for Next-Generation Antimalarials” (ACS Infect Dis, 2020).

Experiment: Toxicity liver stage against HepG2, at 10uM
Format: cell-based
Set-up: test concentration 10 uM, cell line HepG2-A16-CD81EGFP
Settings: human, HepG2-A16-CD81EGFP cells; read-out: INHIBITION
Summary of the method: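 Uninfected HepG2-A16-CD81EGFP cells, 3 × 10^3 per well, 1536-well, plated on prespotted compound at 10 μM final, parasite-free screening media added to match infected plates; puromycin 10 μM positive, DMSO 0.5% negative; run in parallel with 48 h PbLuc assay at 37 °C, 5% CO2; viability by CellTiter-Glo luminescence, normalized to controls.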

Compound | cytotoxicity at 10 µM
CC(C)c1nccc([C@@H]2C[C@@H]3CCN(Cc4ccco4)C[C@H]3O2)n1 | 1.1%
c1ccc(-c2ccc3nc(C4CCN(CC5CC5)CC4)nn3c2)cc1 | -7.32%
Cc1cc(C(=O)N(C)CCN(C)C(=O)OC(C)(C)C)oc1C | 3.51%
CC(C1CC1)N(C(=O)CNc1ccc(C#N)cc1)C1CC1 (configuration not stated) | -5.28%
CN(Cc1nccn1C)S(=O)(=O)c1cccc(C#N)c1 | 15.1%
CO[C@@]1(C)C[C@@H](O)C12CCN(C(=O)CCn1c(C)cccc1=O)CC2 | 3.43%
O=C1CC2(CCN(c3nncs3)C2)CN1c1cncnc1 (configuration not stated) | -0.376%
c1cnc(N2CCOCC3(CN(Cc4nccs4)CCO3)C2)nc1 (configuration not stated) | 1.5%
O=S(=O)(N1CCCC1)N(Cc1ccccc1)CC1CCCO1 (configuration not stated) | -0.966%
Cc1nnc2n1CCN(C(=O)c1cc(Br)c(Cl)[nH]1)C2 | -12.7%
CN(C)C(=O)c1ccccc1NC(=O)N(C)Cc1ccccc1O | -1.03%
N#CC1(C(=O)N2CCCN(c3nccs3)CC2)CCCC1 | -11.1%
O=C1[C@@H]2CC[C@@H](CN(Cc3ccccc3OC(F)F)C2)N1CC1CC1 | -6.17%
Cc1nn(-c2ccccc2)nc1C(=O)N1CCCC(n2cccn2)C1 (configuration not stated) | -9.53%
COCCNC(=O)C(C)n1nc(-c2ccc(C)o2)cc(N)c1=O (configuration not stated) | 1.26%
CCCS(=O)(=O)N1CCN(CCCO)CC1 | 5.96%
Cn1cc2c(n1)C(CNC(=O)Cc1ccsc1)OCC2 (configuration not stated) | 0.175%
CC(=O)NCC1CCN(C(=O)CCOc2ccc(C(C)C)cc2)CC1 | -11.6%
Cn1cc(C(=O)N2CCC(c3cc(CCO)n(C)n3)C2)cn1 (configuration not stated) | -0.0959%
CC(C)C(C(=O)N1CCCN(Cc2nccn2C)CC1)N1CCCC1 (configuration not stated) | -13%
COCC(=O)N(C)Cc1nc(N2CCCC2)ncc1-c1ccncc1 | 12.3%

Compound | cytotoxicity at 10 µM
COc1cccc(CN2CCN3C(=O)NC[C@H]3C2)n1 | -1.45%
Cc1cnc(N2CCO[C@@H]3CC(COCc4cccnc4)C[C@H]32)nc1 (some centres not stated) | 3.93%
Cc1cc(NC(=O)CN(c2ccccc2)C(C)C)on1 | -1.54%
COCc1nn(CC2CC2)c2c1CN(Cc1cccs1)CC2 | 0.994%
CN1CC(c2ccccc2)CC12CCN(C(=O)c1ccc(F)cc1)CC2 (configuration not stated) | -12.1%
CCOc1c(Cl)cc(/C=C/c2ncc(C(=O)O)s2)cc1OC | 3.91%
CC(=O)N1CCCC2(CCN(c3ccccc3)C2=O)C1 (configuration not stated) | 1.91%
CC1CCCN(C(=O)Nc2ccc(F)c(C(N)=O)c2)C1 (configuration not stated) | -7.48%
CCNC(c1ccc(CC)cc1)c1cccnc1 (configuration not stated) | -5.4%
CC1c2cc(F)ccc2CCN1CCCS(=O)(=O)C(C)C (configuration not stated) | 9.15%
O=C(c1cc(-n2cnnn2)ccc1Cl)N1CCCCCC1 | 5.56%
CC(O)CN1CCN(C(=O)c2ccc(Br)o2)CC1 (configuration not stated) | -8.6%
CC(C)C(=O)N1CCCC(c2cc(C(F)F)n3ncnc3n2)C1 (configuration not stated) | 1.18%
O=C(NCC[S+]([O-])c1ccccc1)c1ccc2[nH]c(=O)[nH]c2c1 (configuration not stated) | 3.18%
COc1ccccc1N1CCC(NCc2c(C)noc2C)C1 (configuration not stated) | 1.81%
CC(=O)Nc1ccc(C(=O)N2CCSCC2c2ccc(C)o2)cc1 (configuration not stated) | 11.4%
CC(NC(=O)CCc1cccs1)c1nnc2n1CCC2 (configuration not stated) | -4.22%
Cc1[nH]nc(CCC(=O)N2CCc3ncnc(NCCO)c3CC2)c1C | -0.781%
Cc1ccsc1C(=O)N1CCc2ncc(CN3CCCC3)n2CC1 | -111%
Cn1ccnc1CN1CCC(c2nnc(Cn3cccn3)n2C)CC1 | 17.4%
CCN(C1CCN(Cc2ncc(C(C)(C)C)o2)CC1)S(C)(=O)=O | -4.15%

Compound | cytotoxicity at 10 µM
CCOCCN1CCN(c2ccc(C#N)cn2)CC1 | -4.21%
c1ccc2c(c1)CN(c1ncnc3c1CCNC3)CCO2 | 3.13%
CCc1nnc2n1CCN(C(=O)c1ccnc(N(C)C)c1)C2 | -21%
O=C(NCc1ccoc1)c1ccc(C2CCCN2CC2CCOCC2)s1 (configuration not stated) | 6.7%
Cc1cc(NC(=O)NCC2CCN(C(C)C)C2)no1 (configuration not stated) | -15.3%
Cn1cc(-c2nnn3c2COC(CNCc2nccs2)C3)cn1 (configuration not stated) | -4.89%
c1ccc(CN2CCC(NCCc3ccc4c(c3)CCO4)CC2)nc1 | 3.73%
CC(C)[C@H](N)C(=O)N1CCSc2ccccc2C1 | -5.53%
CC(=O)NCCC1CCN(c2nc(C(C)(C)C)nc3c2cnn3C)CC1 | -0.891%
Cc1nnc([C@@H]2CC[C@@H]3[C@@H](CCN3C3CCC3)O2)o1 | 8.19%
Cc1cc(CN2CCC(C3CCN(Cc4cccnc4)CC3)C2)[nH]n1 (configuration not stated) | 11%
CCCn1cnc(NC(=O)NCC2CCS(=O)(=O)C2)n1 (configuration not stated) | 10.3%
CCN1CCc2cc(-c3cncn3CCNC3CCS(=O)(=O)C3)ccc21 (configuration not stated) | -1.59%
CC(C)(C)c1ccc(C2(C(=O)NCCCS(C)(=O)=O)CC2)cc1 | -12.6%
O=C(NC1CCCC1)C1Cc2nc(-c3ccsc3)sc2N1CC1CC1 (configuration not stated) | 16.6%
CSc1[nH]nc(NC(=O)c2cccs2)c1C#N | -1.04%
CCS(=O)(=O)N1CCCCC1c1nc(C)no1 (configuration not stated) | 7.03%
O=C(Cc1ccc2c(c1)OCC2)Nc1nn[nH]n1 | 0.548%
COc1cc(C2CC(=O)Oc3cc(C)[nH]c(=O)c32)ccc1OC(F)F (configuration not stated) | 7.34%
O=C(c1scc2c1OCCO2)N1CCOC(CCc2ccccc2)C1 (configuration not stated) | 10.5%
F[C@@H]1CN(CC2CC2)C[C@@H]1OCc1nc2ccccc2o1 | 1.97%

Compound | cytotoxicity at 10 µM
Cc1sc(-c2ccco2)nc1C(=O)N1CCCC1Cn1cccn1 (configuration not stated) | -11.2%
CC(C)n1ccc(-c2cc(C(=O)NC3CC3)c3ccccn23)n1 | -5.4%
CSC(C)C(=O)N(C)CCCc1cc(-c2ccccc2)no1 (configuration not stated) | 2.63%
Cc1ccc(-c2ccnc(N3CCC4(CCO4)CC3)n2)c(C)n1 | 2.05%
CC(C)n1ccnc1CN1CCCN(C(=O)c2ncccc2O)CC1 | -3.45%
Cc1ccc(CC(=O)N(C)CC2(O)CCCN(c3ccccn3)C2)s1 (configuration not stated) | -14.1%
O=C1CCCC2=Nc3nonc3NC(c3ccc(F)cc3F)C12 (configuration not stated) | 2.43%
O=C(Nc1ccccc1)N1C2CCC(O)(CC2)C1CN1CCOCC1 (configuration not stated) | 10%
CN(C)S(=O)(=O)c1ccc(CN2CCCC2CO)o1 (configuration not stated) | -6.88%
N#Cc1cccc(CN2C[C@@H](F)[C@@H](OCc3nc4ccccc4[nH]3)C2)c1 | 6%
CC(C)n1cc(CN2CCCN(C(=O)c3nccnc3N)CC2)cn1 | 7.13%
CC(O)CN1CCN(C(=O)c2cccc3[nH]ncc23)CC1 (configuration not stated) | -20.5%
O=C(NC1COC2(CCN(Cc3ccccn3)CC2)C1)c1ccccn1 (configuration not stated) | -4.74%
CC(Cn1cccn1)NC(=O)NCCc1ccsc1 (configuration not stated) | -14.8%
CC1CCN(CCCNC(=O)Nc2cc3c(cc2Br)OCCO3)CC1 | -3.11%
COCCN1CCC(CNC(=O)C2(c3cccc(C)c3)CC2)CC1 | -1.88%
COc1ncccc1C(=O)N1CCC(CNC(C)=O)CC1 | 3.17%
c1cc(CNCc2ccnc(N3CCCC3)c2)c2c(c1)OCCCO2 | 26.6%
CCOC1CCN(C(=O)NCc2ccc(C(=O)N(C)C(C)C)cc2)CC1 | -6.55%
